Key:
[1] = system: Rattus norvegicus; assay: Apparent terminal half life as total radioactivity in female Sprague-Dawley rat plasma at 5 mg/kg, iv administered as single dose by LC/MS/MS analysis; format: ADME, organism-based; set-up: dose 5 mg/kg, dosed compound name [14C]Sunitinib, route intravenous; conditions: in vivo
Procedure, shortened: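 Single dose of [14C]sunitinib L-malate as free base, 50 µCi/kg. IV dose was 5 mg/kg by tail vein in 5 females. Oral dose was 15 mg/kg by gavage in 3 females and 3 males. Total radioactivity was by scintillation counting. […] Cmax was read from raw data, t½ by log-linear regression, AUC by linear trapezoidal rule.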

[2] = system: Cynomolgus monkey; assay: Cmax as total radioactivity in female cynomolgus monkey plasma at 6 mg/kg, po administered as single dose by LC/MS/MS analysis; format: ADME, organism-based, Macaca fascicularis; set-up: dose 6 mg/kg, dosed compound name [14C]Sunitinib, route oral; conditions: in vivo
Procedure, shortened: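 Cynomolgus monkeys of both sexes received one oral gavage of [14C]sunitinib L-malate at 6 mg/kg (37 µCi/kg). Femoral-vein blood was taken into heparin from 0.5 to 336 h. Plasma was kept cold and protected from light, then stored at -80 °C. Total radioactivity was by scintillation counting and sunitinib by methanol-extraction LC-MS-MS. Cmax was from raw data, t½ from the log-linear terminal slope, AUC(0-∞) by linear trapezoidal rule.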

[3] = system: Cynomolgus monkey; assay: Tmax as total radioactivity in female cynomolgus monkey plasma at 6 mg/kg, po administered as single dose by LC/MS/MS analysis; format: ADME, organism-based, Macaca fascicularis; set-up: dose 6 mg/kg, dosed compound name [14C]Sunitinib, route oral; conditions: in vivo
[4] = system: Brain; assay: Drug concentration in female albino rat brain assessed as radioactivity per gram of tissue at 20 mg/kg administered as single dose via gastric gavage measured after 3 hrs by autoradiographic analysis; format: ADME, organism-based; set-up: dose 20 mg/kg, dosed compound name [14C]Sunitinib; conditions: in vivo, po
Procedure, shortened: (§1)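 Sprague Dawley (albino) rats, ca 7-8 weeks old, received a single gastric-gavage dose of [14C]sunitinib L-malate at 20 mg/kg (15 mg freebase/kg, 100 µCi/kg). One animal per sex killed by CO2 at 3, 6, 24, 72 and 168 h, then frozen in CO2/hexane. 30 µm sagittal sections were cut and freeze-dried. Radioactivity per gram quantified by whole-body autoradiography using regression against standards. LOQ 0.04–0.06 µg freebase equiv/g.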

[5] = system: Pancreas; assay: Drug concentration in female albino rat pancreas assessed as radioactivity per gram of tissue at 20 mg/kg administered as single dose via gastric gavage measured after 3 hrs by autoradiographic analysis; format: ADME, organism-based; set-up: dose 20 mg/kg, dosed compound name [14C]Sunitinib; conditions: in vivo, po
Procedure, shortened: (§2)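 Sprague Dawley albino rats, ca 7-8 weeks old, dosed once by gastric gavage with [14C]sunitinib L-malate (15 mg freebase/kg, 100 µCi/kg). One male and one female killed by CO2 at 3, 6, 24, 72 and 168 h. Carcasses frozen in solid CO2/hexane, embedded and cut into 30 µm sagittal sections, then freeze-dried. Radioactivity quantified by whole-body autoradiography against standards by regression, background subtracted.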

[6] = system: Stomach; assay: Drug concentration in male Lister Hooded pigmented rat stomach assessed as radioactivity per gram of tissue at 20 mg/kg administered as single dose via gastric gavage measured after 24 hrs by autoradiographic analysis; format: ADME, organism-based; set-up: dose 20 mg/kg, dosed compound name [14C]Sunitinib; conditions: in vivo, po
[7] = system: Lung; assay: Drug concentration in male albino rat lung assessed as radioactivity per gram of tissue at 20 mg/kg administered as single dose via gastric gavage measured after 6 hrs by autoradiographic analysis; format: ADME, organism-based; set-up: dose 20 mg/kg, dosed compound name [14C]Sunitinib; conditions: in vivo, po
[8] = Drug concentration in male albino rat pituitary gland assessed as radioactivity per gram of tissue at 20 mg/kg administered as single dose via gastric gavage measured after 6 hrs by autoradiographic analysis; format: ADME, organism-based; set-up: dose 20 mg/kg, dosed compound name [14C]Sunitinib; conditions: in vivo, po
[9] = system: Kidney; assay: Drug concentration in male albino rat kidney assessed as radioactivity per gram of tissue at 20 mg/kg administered as single dose via gastric gavage measured after 3 hrs by autoradiographic analysis; format: ADME, organism-based; set-up: dose 20 mg/kg, dosed compound name [14C]Sunitinib; conditions: in vivo, po
[10] = system: Spinal cord; assay: Drug concentration in male albino rat spinal cord assessed as radioactivity per gram of tissue at 20 mg/kg administered as single dose via gastric gavage measured after 3 hrs by autoradiographic analysis; format: ADME, organism-based; set-up: dose 20 mg/kg, dosed compound name [14C]Sunitinib; conditions: in vivo, po
[11] = Drug concentration in male Lister Hooded pigmented rat skeletal muscle assessed as radioactivity per gram of tissue at 20 mg/kg administered as single dose via gastric gavage measured after 168 hrs by autoradiographic analysis; format: ADME, organism-based; set-up: dose 20 mg/kg, dosed compound name [14C]Sunitinib; conditions: in vivo, po
[12] = system: Zone of skin; assay: Drug concentration in female albino rat abdomen skin assessed as radioactivity per gram of tissue at 20 mg/kg administered as single dose via gastric gavage measured after 3 hrs by autoradiographic analysis; format: ADME, organism-based; set-up: dose 20 mg/kg, dosed compound name [14C]Sunitinib; conditions: in vivo, po; procedure, shortened: as §1
[13] = system: Thymus; assay: Drug concentration in male Lister Hooded pigmented rat thymus assessed as radioactivity per gram of tissue at 20 mg/kg administered as single dose via gastric gavage measured after 168 hrs by autoradiographic analysis; format: ADME, organism-based; set-up: dose 20 mg/kg, dosed compound name [14C]Sunitinib; conditions: in vivo, po
[14] = system: Brain; assay: Drug concentration in male Lister Hooded pigmented rat brain assessed as radioactivity per gram of tissue at 20 mg/kg administered as single dose via gastric gavage measured after 168 hrs by autoradiographic analysis; format: ADME, organism-based; set-up: dose 20 mg/kg, dosed compound name [14C]Sunitinib; conditions: in vivo, po
[15] = system: Stomach; assay: Drug concentration in female albino rat stomach assessed as radioactivity per gram of tissue at 20 mg/kg administered as single dose via gastric gavage measured after 72 hrs by autoradiographic analysis; format: ADME, organism-based; set-up: dose 20 mg/kg, dosed compound name [14C]Sunitinib; conditions: in vivo, po
[16] = system: Adrenal; assay: Drug concentration in male albino rat adrenal assessed as radioactivity per gram of tissue at 20 mg/kg administered as single dose via gastric gavage measured after 72 hrs by autoradiographic analysis; format: ADME, organism-based; set-up: dose 20 mg/kg, dosed compound name [14C]Sunitinib; conditions: in vivo, po
[17] = Drug concentration in female albino rat uveal tract assessed as radioactivity per gram of tissue at 20 mg/kg administered as single dose via gastric gavage measured after 24 hrs by autoradiographic analysis; format: ADME, organism-based; set-up: dose 20 mg/kg, dosed compound name [14C]Sunitinib; conditions: in vivo, po
[18] = Drug concentration in female albino rat bone marrow assessed as radioactivity per gram of tissue at 20 mg/kg administered as single dose via gastric gavage measured after 72 hrs by autoradiographic analysis; format: ADME, organism-based; set-up: dose 20 mg/kg, dosed compound name [14C]Sunitinib; conditions: in vivo, po; procedure, shortened: as §1
[19] = system: Thymus; assay: Drug concentration in male albino rat thymus assessed as radioactivity per gram of tissue at 20 mg/kg administered as single dose via gastric gavage measured after 6 hrs by autoradiographic analysis; format: ADME, organism-based; set-up: dose 20 mg/kg, dosed compound name [14C]Sunitinib; conditions: in vivo, po
[20] = system: Blood; assay: Drug concentration in female albino rat blood assessed as radioactivity per gram of tissue at 20 mg/kg administered as single dose via gastric gavage measured after 24 hrs by autoradiographic analysis; format: ADME, organism-based; set-up: dose 20 mg/kg, dosed compound name [14C]Sunitinib; conditions: in vivo, po; procedure, shortened: as §1
[21] = system: Heart; assay: Drug concentration in female albino rat heart assessed as radioactivity per gram of tissue at 20 mg/kg administered as single dose via gastric gavage measured after 24 hrs by autoradiographic analysis; format: ADME, organism-based; set-up: dose 20 mg/kg, dosed compound name [14C]Sunitinib; conditions: in vivo, po; procedure, shortened: as §2
[22] = system: Lung; assay: Drug concentration in female Lister Hooded pigmented rat lung assessed as radioactivity per gram of tissue at 20 mg/kg administered as single dose via gastric gavage measured after 24 hrs by autoradiographic analysis; format: ADME, organism-based; set-up: dose 20 mg/kg, dosed compound name [14C]Sunitinib; conditions: in vivo, po
Procedure, shortened: (§3)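 Lister Hooded (pigmented) rats, ca 7-8 weeks old, acclimated 7 days, given [14C]sunitinib L-malate by gastric gavage at 20 mg/kg (15 mg freebase/kg, 100 µCi/kg). One male and one female killed by CO2 at 24, 72, 168 and 336 h. Carcasses frozen in solid CO2/hexane and embedded in frozen cellulose. 30 µm sagittal cryosections were freeze-dried. Tissue radioactivity measured by quantitative whole-body autoradiography against calibration standards, with background subtracted.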

[23] = system: Large intestine; assay: Drug concentration in female albino rat large intestine assessed as radioactivity per gram of tissue at 20 mg/kg administered as single dose via gastric gavage measured after 72 hrs by autoradiographic analysis; format: ADME, organism-based; set-up: dose 20 mg/kg, dosed compound name [14C]Sunitinib; conditions: in vivo, po; procedure, shortened: as §2
[24] = system: Small intestine; assay: Drug concentration in female albino rat small intestine assessed as radioactivity per gram of tissue at 20 mg/kg administered as single dose via gastric gavage measured after 72 hrs by autoradiographic analysis; format: ADME, organism-based; set-up: dose 20 mg/kg, dosed compound name [14C]Sunitinib; conditions: in vivo, po
[25] = Drug concentration in female Lister Hooded pigmented rat eye assessed as radioactivity per gram of tissue at 20 mg/kg administered as single dose via gastric gavage measured after 168 hrs by autoradiographic analysis; format: ADME, organism-based; set-up: dose 20 mg/kg, dosed compound name [14C]Sunitinib; conditions: in vivo, po; procedure, shortened: as §3
[26] = Drug concentration in female Lister Hooded pigmented rat uveal tract assessed as radioactivity per gram of tissue at 20 mg/kg administered as single dose via gastric gavage measured after 336 hrs by autoradiographic analysis; format: ADME, organism-based; set-up: dose 20 mg/kg, dosed compound name [14C]Sunitinib; conditions: in vivo, po; procedure, shortened: as §3

With `CCN(CC)CCNC(=O)c1c(C)[nH]c(/[14CH]=C2\C(=O)Nc3ccc(F)cc32)c1C.O=C(O)C[C@H](O)C(=O)O` the t1/2 lambda z [1] was 10.3 h, the Cmax [2] was 214 ngequiv/ml and the Tmax [3] was 4 h. The Radiolabel recovery [4] was 0.52 ugequiv, the Radiolabel recovery [5] was 13.45 ugequiv and the Radiolabel recovery [6] was 0.67 ugequiv. It also gave a Radiolabel recovery [7] of 17.87 ugequiv, a Radiolabel recovery [8] of 22.94 ugequiv and a Radiolabel recovery [9] of 13.24 ugequiv. It also gave a Radiolabel recovery [10] of 0.19 ugequiv, a Radiolabel recovery [11] of 0.06 ugequiv and a Radiolabel recovery [12] of 3.16 ugequiv. The Radiolabel recovery [13] was 0.06 ugequiv, the Radiolabel recovery [14] was 0.06 ugequiv and the Radiolabel recovery [15] was 0.15 ugequiv. It also gave a Radiolabel recovery [16] of 1.52 ugequiv, a Radiolabel recovery [17] of 0.61 ugequiv and a Radiolabel recovery [18] of 0.1 ugequiv. It also gave a Radiolabel recovery [19] of 6.43 ugequiv, a Radiolabel recovery [20] of 0.19 ugequiv and a Radiolabel recovery [21] of 0.73 ugequiv. For the same molecule, the Radiolabel recovery [22] was 2.79 ugequiv, the Radiolabel recovery [23] was 0.09 ugequiv and the Radiolabel recovery [24] was 0.08 ugequiv. For the same molecule, the Radiolabel recovery [25] was 73.04 ugequiv and the Radiolabel recovery [26] was 323.3 ugequiv.

— ChEMBL document CHEMBL3525900, “Pharmacokinetics, distribution, and metabolism of [14C]sunitinib in rats, monkeys, and humans” (Drug Metab Dispos, 2012)
